The text below walks through data of publication PMC8760168 (Current drug metabolism, 2021).

A short description of data set [1]: Phase I microsomal stability assay, mouse liver microsomes. In kind it is in vitro ADME. Conditions: NADPH, 10 μM, 0.5 mg/mL protein, two hours. A digest of the protocol: (§1)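 Test compound at 10 μM in phosphate buffer pH 7.4 with NADPH regenerating system, preincubated 5 min at 37°C. Started with dog, mouse or rat liver microsomes or human liver fraction (0.5 mg/mL protein).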
A general note: Liver microsomes are a subcellular fraction often used to study metabolism.

For data set [2] the following is noted: repeated high dose exposure in rodents; cited from earlier work.
The target in a further data set is GABAA receptors. Particulars: read-out: receptor affinity (EC50); no reference given; cited from earlier work.
For the next data set, the target named is CYP3A4 (Homo sapiens, UniProt P08684). The data set is described as follows: CYP3A4 inhibition assay. Conditions: recombinant CYP3A4, fluorescent substrate.
Sequence of CYP3A4 (P08684 whole entry): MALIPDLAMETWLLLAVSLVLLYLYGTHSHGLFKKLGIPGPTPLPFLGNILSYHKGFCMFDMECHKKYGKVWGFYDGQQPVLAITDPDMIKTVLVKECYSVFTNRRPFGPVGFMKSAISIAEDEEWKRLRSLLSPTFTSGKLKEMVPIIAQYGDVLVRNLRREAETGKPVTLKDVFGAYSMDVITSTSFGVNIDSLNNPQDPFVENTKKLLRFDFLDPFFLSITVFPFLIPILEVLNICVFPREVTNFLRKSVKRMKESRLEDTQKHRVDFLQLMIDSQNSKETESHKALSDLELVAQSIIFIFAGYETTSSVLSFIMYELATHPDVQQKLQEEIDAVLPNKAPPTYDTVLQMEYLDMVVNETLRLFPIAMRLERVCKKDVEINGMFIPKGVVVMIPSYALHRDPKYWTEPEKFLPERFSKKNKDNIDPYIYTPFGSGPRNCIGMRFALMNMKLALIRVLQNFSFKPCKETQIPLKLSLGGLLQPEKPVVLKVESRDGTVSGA
The conditions of data set [3]: cited from earlier work.
Data set [4] is described as follows: Phase II stability assay, glucosidation, mouse liver S9. In kind it is in vitro ADME. Conditions: mouse liver S9, UDP-Glc. In short, it runs like this:
(§2)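 Glucosidation: test compound 10 μM in phosphate buffer pH 7.4 with UDP-glucose, gluco-1,5-lactone, MgCl2 and alamethicin, 37°C. Started with mouse liver or kidney S9 (0.5 mg/mL protein). Sampled 0–120 min; long assay (kidney) sampled 1–24 h. Quenched in acetonitrile with internal standard, then LC-MS/MS. t1/2 from ln area ratio. Long assay: first-order k from glucoside area ratio. Two independent assays, triplicate.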

A short description of data set [5]: Phase II stability assay, glucosidation, mouse kidney S9. Particulars: mouse kidney S9, UDP-Glc. In kind it is in vitro ADME. In short, it runs like this:
as §2

A short description of data set [6]: Quantification of MIDD0301 and MIDD0301 metabolites in urine and feces. Format: in vivo, Swiss Webster mice. Conditions: for Feces & Urine (%) 0-48 hours / Feces (%) 0-24 hours / Feces (%) 24-48 hours / Urine (%) 0-24 hours / Urine (%) 24-48 hours: % of moles of MIDD0301 administered. In short, it runs like this: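 Seven-week-old female mice housed singly in metabolic cages; n = 3 per route. Dosing: oral 750 μg, IP 750 μg (50% propylene glycol/PBS) or IV 250 μg (PBS). Urine and feces collected at 0–24 and 24–48 h and stored at −20°C. Extracted with internal standards, ultrafiltered, then C18 LC-MS/MS with positive MRM against synthesized-standard calibration curves. Reported as % of moles administered.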

Data set [7] can be described thus: Imaging mass spectrometry of lung after oral administration. Conditions: 25 mg/kg oral, lungs harvested after 1 h, 50 μm resolution. Format: in vivo, Swiss Webster mice. A digest of the protocol: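 Female Swiss Webster mice dosed orally. Lungs excised, frozen briefly on dry-ice vapour, stored at −80°C, then equilibrated to −20°C for 30 min. 20-micron cryosections thaw-mounted, rinsed with 0.1% TFA and dried 1 h. 2,5-Dihydroxyacetophenone matrix (50 mg/mL) sprayed in layers. MALDI-TOF/TOF in reflectron MS/MS mode, transitions m/z 416>372 and 416>331.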

For data set [8] the following is noted: neutral pH; cited from earlier work.
The nature of data set [9]: Phase I microsomal stability assay, human liver fraction. In kind it is in vitro ADME. Particulars: NADPH, 10 μM, 0.5 mg/mL protein, two hours. In short, it runs like this:
as §1

A short description of data set [10]: Phase I microsomal stability assay, rat liver microsomes. Format: in vitro ADME. Particulars: NADPH, 10 μM, 0.5 mg/mL protein, two hours. In short, it runs like this: as §1
The nature of data set [11]: Phase I microsomal stability assay, dog liver microsomes. Format: in vitro ADME. Particulars: NADPH, 10 μM, 0.5 mg/mL protein, two hours. A digest of the protocol:
as §1

Data set [12] can be described thus: Pharmacokinetic studies in mice. Format: in vivo, Swiss Webster mice. In short, it runs like this:
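Six-week-old female mice given 25 mg/kg by gavage (2% PEG in 2% aqueous HPMC), 25 mg/kg IP (50% propylene glycol/50% PBS pH 7.2) or 1 mg/kg tail vein (PBS pH 7.2). Blood, lung and non-perfused brain taken at 10–1,440 min, n = 4 (oral, IP) or 8 (IV). Methanol extraction with internal standard, then LC-MS/MS. Two-compartment model; half-lives from elimination rates.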

A short description of data set [13]: Phase II stability assay, glucuronidation, human liver S9. Conditions: human liver S9, UDP-GlcUA, alamethicin, saccharolactone, 10 μM. Format: in vitro ADME. In short, it runs like this: (§3)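 Glucuronidation: test compound 10 μM in phosphate buffer pH 7.4 with UDP-glucuronic acid, saccharic-1,4-lactone, MgCl2 and alamethicin, 37°C. Started with human or mouse liver S9 (0.5 mg/mL protein). Short assay sampled 0–120 min; long assay (mouse) sampled 1–24 h. Quenched in acetonitrile with internal standard, then LC-MS/MS. t1/2 from ln area ratio. Long assay: first-order k from glucuronide area ratio. Two independent assays, triplicate.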

The nature of data set [14]: Phase II stability assay, glucuronidation, mouse liver S9. In kind it is in vitro ADME. A digest of the protocol:
as §3

The conditions of data set [15]: four hours; cited from earlier work.

Molecules are shown by their SMILES. Several values for one entry are separate records, joined by “and”; a condition that tells them apart may be missing. Equal entries are not always repeated.

Usually EC50 stands for the concentration giving half of the maximal effect. As a reminder, the bioavailability is the share of a dose that reaches the circulation, judged against a reference dose that is usually intravenous.

On to `C[C@H]1N=C(c2ccccc2F)c2cc(Br)ccc2-n2cnc(C(=O)O)c21` [MIDD0301], for which the “metabolic conversion of MIDD0301” value in data set [1], in [9], in data set [10] and in data set [11] was “not observed” throughout. In [2], the adverse effects entry is reported as “did not cause any adverse effects”. Moreover, the EC50 at GABAA receptors was 72 nM. Besides, the “% inhibition of CYP3A4 activity” value on CYP3A4 (10 μM) is “less than 1%”. Also, the brain absorption result in [3] is listed as “very little”. The “central nervous system effects” value in [3] (high single or repeated dosing) is recorded as “no observed central nervous system effects”. In [4], the “conversion of MIDD0301 (glucosidation)” value was “did not observe conversion”. In data set [5], the “reaction rate, formation of MIDD0301 glucoside” value worked out at 0.0038 min⁻¹. For the same molecule, in data set [5] (10 μM), the “half-life, glucosidation” value came to 4.93 h. Besides, the “Feces & Urine (%) 0-48 hours” value was 43.9 ± 6.24% in data set [6] (IP, 750 μg); 32% and 32.0 ± 3.7% in data set [6] (IV, 250 μg); 55.1% and 55.1 ± 5.7% in data set [6] (oral, 750 μg). Further, the “Feces (%) 0-24 hours” value was 43.2% and 43.2 ± 5.9% in data set [6] (IP, 750 μg); 30.4% and 30.4 ± 3.4% in data set [6] (IV, 250 μg); 54.3% and 54.3 ± 5.2% in data set [6] (oral, 750 μg). Also, the “Feces (%) 24-48 hours” value in data set [6] (IP, 750 μg) was 0.3 ± 0.1%; in [6] (IV, 250 μg) it was 1.2 ± 0.2%; in [6] (oral, 750 μg) it was 0.7% and 0.7 ± 0.4%. In addition, the “Urine (%) 0-24 hours” value in data set [6] (IP, 750 μg) was 0.3% and 0.3 ± 0.2%; in [6] (IV, 250 μg), 0.4% and 0.4 ± 0.1%; in [6] (oral, 750 μg), 0.1% and 0.1 ± 0.01%. In addition, the “Urine (%) 24-48 hours” value in [6] (IP, 750 μg) is 0.1 ± 0.04%; in data set [6] (IV, 250 μg), “<LOD”; in data set [6] (oral, 750 μg), “<LOD”. The bioavailability in data set [6] (oral, from unconjugated MIDD0301 excreted, 32% IV versus 55.1% oral) was ≤ 77%. Besides, the “spatial distribution in mouse lung (IMS)” value in data set [7] was “uniform distribution”. In data set [8], the aqueous solubility result was “high”. Moreover, in data set [12] (1 mg/kg IV tail vein injection, blood, lung, brain), the half-lives lay within 1 to 2 h. In data set [12] (1 mg/kg IV, aqueous solution), the “tolerability of tail vein injection” value was “well-tolerated without signs of irritation”. Further, the signs of toxicity entry in data set [12] (25 mg/kg IP, throughout the study) was “no signs of toxicity”. Also, the “blood concentration after 24 h” value in data set [12] (25 mg/kg oral) is reported as 12 nM. The “brain concentration after 24 h” value in data set [12] (25 mg/kg oral) is reported as “less than 3 nM”. Moreover, the “lung concentration after 24 h” value in [12] (25 mg/kg oral) is recorded as “less than 3 nM”. The tmax in [12] (25 mg/kg oral gavage) is 0.333 h. Also, the “brain concentration as % of the corresponding blood concentrations” value in data set [12] (25 mg/kg oral, non-perfused brains) is recorded as “less than 7%”. Besides, in data set [12] (25 mg/kg oral, based on calculated elimination rates, two compartment model), the “half-lives for blood and lung” value was 4 to 5 h. Moreover, the “drug half-life in blood, lung, and brain” value in data set [12] (IP administration) and in data set [12] (oral administration) was 4 to 6 h each time. For the same molecule, the “half-life, conversion to glucuronide” value in data set [13] was 4 h; in data set [14] (mouse liver S9, UDP-GlcUA, alamethicin, saccharolactone, 10 μM), 2.38 h. Also, in data set [14] (mouse liver S9, monitored for 8 h), the “reaction rate, formation of MIDD0301 glucuronide (first order kinetics)” value stood at 0.0042 min⁻¹.

Consider `C#Cc1ccc2c(c1)C(c1ccccc1F)=N[C@H](C)c1c(C(=O)NC)ncn1-2` [MP-III-022], for which the metabolic stability result in data set [15] is reported as “stable”.

As to `C#Cc1ccc2c(c1)C(c1ccccc1F)=N[C@H](C)c1c(C(=O)OCC)ncn1-2` [SH-053-2’F-R-CH3], in data set [15], the metabolic stability result was “metabolized fully within four hours”.

For `Cc1c(O)cccc1C(=O)N[C@@H](CSc1ccccc1)[C@H](O)CN1C[C@H]2CCCC[C@H]2C[C@H]1C(=O)NC(C)(C)C` [nelfinavir, reference compound], the “inhibition of CYP3A4 activity” value at CYP3A4 (100 μM) is given as “completely inhibited”.
